Measurements from paper PMC5966832 (Environmental science & technology, 2018).

Experiments:
human liver microsomes [1] = assay type: in vitro ADME; conditions: for Difference in rate of metabolite formation, donor H1 vs. donor H5: individual donor HLM preparations
Method in brief: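 Pooled HLMs (50 donors, mixed gender) or female single-donor HLMs (H1–H5, age 20–58) were used. Buffer was 0.1 M phosphate pH 7.4 with 3 mM MgCl2. Pre-incubated 5 min at 37 °C, then started with substrate in DMSO (≤0.5% of volume), in triplicate. Stopped with ice-cold 0.5 M NaOH and heated 110 °C for 10 min. Extracts were methylated and run on GC-μECD against PCB 204 using relative response factors. Rates adjusted per nmol P450 or per mg protein.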

human liver microsomes [2] = test: Atropselective; assay type: in vitro ADME; conditions: for EF of the OH-PCB metabolite before racemization: representative extract, 15 min incubation, 50 μM PCB 91, HLMs from donor H5
Method in brief: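 Racemic PCB 91 at 50 μM was incubated 15 min at 37 °C with 0.1 mg/mL microsomes and 1 mM NADPH, in triplicate. Depletion runs used 5 or 50 μM, 120 min, 0.5 mg/mL protein and 0.5 mM NADPH. Metabolites were methylated with diazomethane. GC-μECD used a ChiralDex B-DM column (135 °C) for PCB 91, 5-91 and 4-91, and a G-TA column (140 °C) for 3-100. EF = E1/(E1+E2) by drop valley; mean ± SD.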

[3] = assay type: physicochemical; conditions: extract heated at 300 °C for 2 h; for EF of the OH-PCB metabolite after racemization: 15 min incubation, donor H5
Method in brief: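 Representative hexane extracts were placed in amber ampules and heated at 300 °C. One came from a pooled-HLM incubation; the other from a 50 μM PCB 91 incubation with donor H5 microsomes. Both were re-run by enantioselective GC-μECD, ChiralDex B-DM or G-TA column according to analyte. EF = E1/(E1+E2), drop valley method.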

rat liver microsomes = conditions: E2-PCB 91 enriched; cited from earlier work
recombinant rat CYP2B1 = conditions: E2-PCB 91 enriched; cited from earlier work

Row | Structure (SMILES) | Difference in rate of metabolite formation, donor H1 vs. donor H5 (human liver microsomes [1]) [fold] | EF of the OH-PCB metabolite before racemization (human liver microsomes [2]) | EF of the OH-PCB metabolite after racemization [3] | PCB 91 added to the incubation converted to OH-PCB metabolites (human liver microsomes [1]; 50 μM PCB 91, 0.1 mg/mL HLMs, 1 mM NADPH, 5 or 15 min, 37 °C) [%] | EF of PCB 91, all other incubations (human liver microsomes [2]; high concentrations of racemic PCB 91) | EF of PCB 91 after racemization ([3]; 2 h incubation, 5 μM PCB 91, pHLMs) | EF of PCB 91 in incubations with rat liver microsomes (rat liver microsomes) | EF of PCB 91 in incubations with recombinant rat CYP2B1 (recombinant rat CYP2B1)
1 | Oc1c(Cl)cc(Cl)c(-c2ccc(Cl)cc2Cl)c1Cl [3-100, 2,2′,4,4′,6-pentachlorobiphenyl-3-ol] | 2.6 | 0.87 | 0.46 |  |  |  |  | 
2 | Oc1cc(Cl)c(-c2ccc(Cl)cc2Cl)c(Cl)c1Cl [4-91, 2,2′,3,4′,6-pentachlorobiphenyl-4-ol] | 5.4 | 0.85 | 0.51 |  |  |  |  | 
3 | Oc1cc(Cl)c(Cl)c(-c2ccc(Cl)cc2Cl)c1Cl [5-91, 2,2′,3,4′,6-pentachlorobiphenyl-5-ol] | 19 | 0.43 | 0.49 |  |  |  |  | 
4 | Clc1ccc(-c2c(Cl)ccc(Cl)c2Cl)c(Cl)c1 [PCB 91, 2,2′,3,4′,6-pentachlorobiphenyl] |  |  |  | ≤ 2 | near racemic | 0.50 | 0.43 | 0.45
